V-ATPase pHluor = yeast V-ATPase proton transport regulation by pHLuorin | S. cerevisiae, pHLuorin cytosolic pH fluorescence | response, % at 10 µM | AID 504577 | actives 0.37% (n = 350,000); in the data active = response mostly above about 7.3%, no sharp cut-off; inactive = mostly below about 5.4%; note: actives read high
Xi reactivation = X-chromosome reactivation activator | XiGFP mouse fibroblasts, % GFP-positive cells imaging, 3 d; cells co-treated with 5-aza-dC sensitizer; scaled so ellipticine positive control = 100% | activation, % at 7.58 µM | AID 743238 | actives 0.055% (n = 360,000);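 active = mean normalized replicate activation at least 10% and every replicate at or above 10%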;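 note: 0% = median of on-plate neutral control wells and 100% = ellipticine 6 µM median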
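assay system = SV40-immortalized XiGFP fibroblast cells, line 68-5-11 | buffer or medium = DMEM plus 5-aza-dC sensitizer | doses = single-point pinned compound dosing | times = 3-day compound exposure, then 15 min fixation at room temperature | benchmarks = positive control ellipticine, 6 µM final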
Arr AP2 block = blocks beta-arrestin peptide binding to AP2 adaptin; FITC-arrestin peptide / GST-AP2 beads, flow cytometry; AP2 beta2 appendage carries R879A mutation; inhibition, % at 10 µM; actives 0.31% (n = 340,000);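 active = inhibition above a set limit, near 3 SD of compounds lacking own fluorescence, cut at about 54% in these data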;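 note: plate controls were DMSO wells for no effect and 5 µM unlabelled arrestin peptide for full effect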
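Assay system: GST-AP2 R879A bound to glutathione beads, E. coli-expressed; Medium: PBS with 0.05% Tween 20 and 0.1% BSA; Also added: fluorescein-tagged arrestin peptide at 50 nM final; Timing: 12 min plus 1 h, RT; Measured by: flow cytometry, FL1 (488/535 nm); Evaluation: percent drop in bead-associated FITC signal.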
MIN6 prolif-1 = MIN6 beta-cell proliferation induction | proliferation, % at 10 µM | AID 2380 | actives 0.29% (n = 330,000) | MIN6 cells proliferation, ATPlite luminescence, 48 h; cells starved in 0.2% serum; 100% = growth in 10% serum;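 active = compounds whose signal lies at least 3.5 SD above the mean of all wells on their plate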;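 note: 0% = DMSO-treated cells in low-serum medium and 100% = 10% serum control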
T cell HTS = T cell immune modulators affecting CD8 T cell-vesicle binding. AID 2052. 2C CD8+ T cell-vesicle binding, flow cytometry; stronger effect = lower value. response (vesicle binding), % at 7 µM. actives 0.068% (n = 330,000);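 active = response, share of CD8 T cells binding vesicles, and their 90th percentile fluorescence all below set limits, cut at about 80% in these data, passing the limit was not always enough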;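 note: values below 100% mean blocked vesicle binding to the CD8+ T cells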
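Assay system: 2C TCR transgenic mouse naive CD8+ T cells, MACS-purified | Read-out: CD8+ gate FL2 mean fluorescence as % of same-row positive control | Signal: High-throughput flow cytometry with anti-B7-1 and anti-CD8 staining | Timing: Binding step 1.5 h, 37 °C, antibody labelling 20 min, ice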
NTR1 agonist = NTR1 (human) agonism; P30989; NTR1-U2OS beta-arrestin-GFP spot imaging, agonist mode; activation, % at 20 µM; actives 0.17% (n = 330,000);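 active = activation at or above 40% of the spot to cytoplasm intensity ratio, with at least 20 cells analyzed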;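 note: 0% = DMSO without peptide and 100% = 100 nM NTR1 peptide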
Target sequence (P30989 whole entry, looked up): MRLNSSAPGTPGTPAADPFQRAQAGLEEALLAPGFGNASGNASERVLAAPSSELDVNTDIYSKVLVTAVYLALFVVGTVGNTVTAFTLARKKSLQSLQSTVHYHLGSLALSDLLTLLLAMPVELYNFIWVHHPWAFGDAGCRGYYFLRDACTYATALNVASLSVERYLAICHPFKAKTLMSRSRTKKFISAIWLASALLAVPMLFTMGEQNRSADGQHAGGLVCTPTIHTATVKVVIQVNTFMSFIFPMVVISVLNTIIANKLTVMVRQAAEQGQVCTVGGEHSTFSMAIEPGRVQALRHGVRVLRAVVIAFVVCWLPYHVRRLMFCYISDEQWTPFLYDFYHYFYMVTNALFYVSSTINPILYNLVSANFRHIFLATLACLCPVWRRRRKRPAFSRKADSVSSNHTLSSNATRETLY
MIN6 prolif-2 = MIN6 beta-cell replication induction, confirmed | shares compounds with MIN6 prolif-1 | MIN6 beta-cell proliferation, ATPlite luminescence, 48 h; cells kept in 0.2% serum; scaled between 0.2% and 10% serum | proliferation increase, % at 50 µM | 920 tested, under 10 active | AID 463095;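 active = proliferation increase above 40% at any of the four tested concentrations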
Active calls of the source: *; . = no result shown. Only some compounds are listed: those with a hit (about 0.89% of all), similar ones and a draw of the others.

SMILES	V-ATPase pHluor	Xi reactivation	Arr AP2 block	MIN6 prolif-1	T cell HTS	NTR1 agonist	MIN6 prolif-2
O=C(NCc1ccco1)/C(=C/c1ccc([N+](=O)[O-])cc1)NC(=O)c1ccco1	0.8	0.0	23.1	-3.9	197.5	0.5	.
C[C@H](CO)N1C[C@H](C)[C@@H](CN(C)CC2CCOCC2)Oc2ncc(C3=CCCCC3)cc2C1=O	.	0.8	.	.	.	.	.
O=C(CSc1nc2nc3c(cc2c(=O)n1-c1ccccc1)CCCC3)Nc1ccccc1	1.3	.	1.2	0.0	199.7	3.3	.
COc1ccc(-c2ccc3c(c2)[C@@H]2[C@@H](CCN2S(=O)(=O)c2ccc(F)cc2)[C@H](CO)N3C)cc1	.	0.0	.	.	.	.	.
CC=Cc1ccc2n(c1=O)C[C@H]1[C@H](CO)[C@@H](C(=O)OC)N(C(C)=O)[C@@H]21 (mixture of isomers)	.	0.0	.	.	.	.	.
CCCN1Cc2cccc(C(=O)NCCc3ccccc3)c2C1=O	1.3	0.0	16.7	11.2*	706.0	3.2	-1.7
C[C@@H]1CCCCO[C@H](CN(C)C(=O)Nc2ccc3c(c2)OCO3)[C@@H](C)CN([C@H](C)CO)C(=O)c2cc(NC(=O)Nc3ccc4c(c3)OCO4)ccc2O1	.	0.1	.	.	.	.	.
O=C(c1cccc(Cl)c1)N1CCN(c2ccc(N3CCOCC3)nn2)CC1	4.2	-0.1	-15.1	14.3*	923.0	1.1	-1.0
COc1cccc(OCC(O)CN2C(C)CCCC2C)c1 (centres undefined)	-5.5	.	0.4	-2.6	263.1	-0.8	.
C[C@H]1CCCCO[C@H](CN(C)C(=O)Nc2cccc3ccccc23)[C@@H](C)CN([C@@H](C)CO)C(=O)c2cc(NC(=O)Nc3ccccc3)ccc2O1	.	-0.1	.	.	.	.	.
O=[N+]([O-])c1ccc(N2CCOCC2)cc1SCc1ccco1	0.9	0.1	1.9	0.0*	233.5	-0.6	1.7
C[C@@H]1CN([C@@H](C)CO)C(=O)Cc2cc(NC(=O)c3ccncc3)ccc2O[C@H]1CN(C)C(=O)Nc1ccccc1	.	0.4	.	.	.	.	.
CC1=NCC(C)c2c1[nH]c1ccccc21 (centres undefined)	0.1	.	-1.2	7.0*	306.9	-1.1	-1.2
CC(NCc1ccccc1)C1COc2ccccc2O1 (centres undefined)	0.2	.	-7.8	5.5*	106.4	-1.3	-0.2
COc1ccc(-c2cn[nH]c2-c2ccc(OC)cc2O)cc1	-2.4	0.1	6.1	9.3*	204.9	1.8	-5.6
CN(C)CC(=O)Nc1ccc2c(c1)[C@@H]1C[C@@H](CC(=O)N3CCOCC3)O[C@H](CO)[C@@H]1O2	.	0.0	.	.	.	.	.
COc1ccc2c3c([nH]c2c1)[C@@H](CO)N(Cc1ccncc1)CC31CCN(C(=O)CN(C)C)CC1	.	0.3	.	.	.	.	.
O=C(NNC1=NCCC1)c1cccc(Br)c1	7.3	.	32.5	9.7*	134.2	0.6	4.5
CC(C)CC(c1nnnn1C(C)C)N1CCN(c2ccccc2)CC1 (centres undefined)	0.1	.	-5.2	7.3*	207.5	-0.6	-1.7
CO[C@H]1CN(C)C(=O)c2ccc(NC(=O)C3CC3)cc2OC[C@H](C)N(C(=O)CN2CCOCC2)C[C@H]1C	.	0.4	.	.	.	.	.
O=C(Nc1ccccc1F)NC1CCCc2ccccc21 (centres undefined)	-2.0	0.7	29.1	7.2*	323.0	-1.2	-5.3
COC(=O)c1cnc(N2CCOCC2)nc1C(F)(F)F	-0.8	-0.1	11.3	6.3*	541.4	0.2	-0.3
CCOC(=O)CNC(=O)CSc1nc(N(C)C)nc(N2CCOCC2)n1	-3.2	.	-7.9	5.5*	311.6	0.0	2.8
CN(C)C(=O)C[C@H]1CC[C@H](NC(=O)Nc2cccc(F)c2)[C@@H](CO)O1	.	0.0	.	.	.	.	.

Bioassay records deposited in PubChem by several laboratories.
